In ChEMBL document CHEMBL1159065, “Conjugates of desferrioxamine B (DFOB) with derivatives of adamantane or with orally available chelators as potential agents for treating iron overload” (J Med Chem, 2010):
≈ marks a conversion by molar mass, not a printed value. Calls of active or inactive are those of the source. The calls are words filed in the database; no cut-off is given here.

Columns and labels:
SK-N-MC [1] = assay: Induction of [59Fe] mobilization in human SK-N-MC cells prelabeled with [59Fe]transferrin at 50 uM after 3 hrs relative to untreated control; assay type: functional
In short: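 Cells prelabeled with 59Fe-Tf (0.75 μM), 3 h, 37 °C; washed four times in ice-cold PBS, then exposed to chelator (50 μM) 3 h at 37 °C. Medium removed by Pasteur pipet; gamma counting of cell pellet and supernatant gives released 59Fe as % of cellular 59Fe. Mean ± SD, three experiments, triplicate determinations each.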

[2] = target: Serotransferrin (Homo sapiens) (UniProt P02787); assay: Inhibition of [59Fe] uptake from [59Fe]transferrin in human SK-N-MC cells at 50 uM after 3 hrs relative to relative to desferrioxamine B; assay type: cell-based
Sequence of Serotransferrin (Homo sapiens) (P02787 whole entry): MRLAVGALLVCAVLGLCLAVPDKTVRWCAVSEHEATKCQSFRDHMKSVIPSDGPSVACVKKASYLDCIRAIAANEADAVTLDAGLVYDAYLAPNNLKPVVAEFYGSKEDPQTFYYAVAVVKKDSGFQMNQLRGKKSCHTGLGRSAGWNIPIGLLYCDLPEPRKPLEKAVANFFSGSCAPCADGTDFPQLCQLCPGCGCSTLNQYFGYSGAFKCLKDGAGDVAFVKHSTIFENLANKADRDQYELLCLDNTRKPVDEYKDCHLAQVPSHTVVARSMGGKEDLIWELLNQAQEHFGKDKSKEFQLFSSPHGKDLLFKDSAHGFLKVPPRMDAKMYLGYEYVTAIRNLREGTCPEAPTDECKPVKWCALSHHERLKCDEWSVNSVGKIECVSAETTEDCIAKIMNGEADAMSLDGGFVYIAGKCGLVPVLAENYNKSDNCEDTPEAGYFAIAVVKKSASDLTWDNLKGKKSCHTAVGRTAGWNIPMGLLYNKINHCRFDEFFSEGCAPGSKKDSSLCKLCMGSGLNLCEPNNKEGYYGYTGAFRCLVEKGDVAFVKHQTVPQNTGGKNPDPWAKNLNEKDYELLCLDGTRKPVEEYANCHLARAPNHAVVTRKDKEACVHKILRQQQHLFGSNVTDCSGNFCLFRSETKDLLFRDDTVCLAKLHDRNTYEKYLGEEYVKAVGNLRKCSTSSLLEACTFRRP
In short: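 SK-N-MC cells incubated with 59Fe-Tf (0.75 μM) plus chelator (50 μM), 3 h at 37 °C; washed four times in ice-cold PBS, then Pronase (1 mg/mL) 30 min at 4 °C. Pronase-insensitive pellet after centrifugation taken as internalized 59Fe, expressed as % of untreated control. Mean ± SD, three experiments, triplicate determinations each.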

[3] = Toxicity in human SK-N-MC cells by MTT method; assay type: cell-based
In short: (§1)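 MTT proliferation assay giving IC50; MTT colour checked proportional to viable cell number by Trypan blue (SK-N-MC) or total cell protein (MDCK II). SK-N-MC grown as in earlier work; MDCK II cultured by standard procedures.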

[4] = Toxicity in MDCK cells by MTT method; assay type: cell-based, Canis lupus familiaris; conditions: dog; in short: as §1
[5] = Partition coefficient, log P by RP-HPLC; assay type: physicochemical; conditions: octanol/water
[6] = Partition coefficient, log P by shake flask method; assay type: physicochemical; conditions: octanol/water
[7] = target: Serotransferrin (Homo sapiens) (UniProt P02787); assay: Inhibition of [59Fe] uptake from [59Fe]transferrin in human SK-N-MC cells assessed as at 50 uM after 3 hrs relative to untreated control; values are per cent of control
[8] = Solubility in water; assay type: physicochemical
SK-N-MC [9] = assay: Induction of [59Fe] mobilization in human SK-N-MC cells prelabeled with [59Fe]transferrin at 50 uM after 3 hrs relative to desferrioxamine B; assay type: functional
In short: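 Cells were prelabeled with 59Fe-Tf (0.75 μM) for 3 h at 37 °C, washed four times with ice-cold PBS, then exposed to chelator (50 μM) for 3 h at 37 °C. Released 59Fe in the medium and cell-pellet 59Fe were counted by γ-counter. DFOB was run in parallel. Data are mean ± SD of three experiments, each with triplicate determinations.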

SMILES: CC(=O)N(O)CCCCCNC(=O)CCC(=O)N(O)CCCCCNC(=O)CCC(=O)N(O)CCCCCNC(=O)COc1ccc(C)cc1
- Activity (SK-N-MC [1]): Active
- inhibition [2]: Active
- IC50 [3]: > 200 µM
- IC50 [4]: > 150 µM
- logP [5]: 0.93
- logP [6]: 1.68

SMILES: CC(=O)N(O)CCCCCNC(=O)CCC(=O)N(O)CCCCCNC(=O)CCC(=O)N(O)CCCCCNC(=O)C12CC3CC(CC(O)(C3)C1)C2
- Activity (SK-N-MC [1]): inactive
- IC50 [3]: > 200 µM
- IC50 [4]: > 100 µM
- logP [5]: -0.11
- logP [6]: 0.29

SMILES: CC(=O)N(O)CCCCCNC(=O)CCC(=O)N(O)CCCCCNC(=O)CCC(=O)N(O)CCCCCN [DEFEROXAMINE]
- Activity (SK-N-MC [1]): 12%
- IC50 [3]: 16 µM
- IC50 [4]: 9.49 µM
- residual activity [7]: 87%
- solubility [8]: 400 mM (≈ 224 mg/mL)

SMILES: c1ccc2ccccc2c1
- logP [6]: 3.32

SMILES: CC(=O)N(O)CCCCCNC(=O)CCC(=O)N(O)CCCCCNC(=O)CCC(=O)N(O)CCCCCNC(=O)C12CC3CC(CC(C3)C1)C2
- inhibition [2]: Active
- IC50 [3]: 174 µM
- IC50 [4]: 119 µM
- fold change (FC) (SK-N-MC [9]): 2.2
- logP [5]: 1.29
- logP [6]: 2.11

SMILES: O=C(O)c1ccc(-n2nc(-c3ccccc3O)nc2-c2ccccc2O)cc1 [DEFERASIROX]
- IC50 [3]: 20.5 µM
- residual activity [7]: 39%
- logP [6]: 3.8

SMILES: CC(=O)N(O)CCCCCNC(=O)CCC(=O)N(O)CCCCCNC(=O)CCC(=O)N(O)CCCCCNC(=O)c1ccc(-n2nc(-c3ccccc3O)nc2-c2ccccc2O)cc1
- Activity (SK-N-MC [1]): Active
- inhibition [2]: Active
- IC50 [3]: 20.6 µM
- IC50 [4]: 23.4 µM
- logP [5]: 3.02
- logP [6]: 2.17

SMILES: CN(C)C(=S)NN=C(c1ccccn1)c1ccccn1
- residual activity [7]: 12%

SMILES: COC(=O)c1ccccc1C(=O)OC [DIMETHYL PHTHALATE]
- logP [6]: 1.61

SMILES: CC(=O)N(O)CCCCCNC(=O)CCC(=O)N(O)CCCCCNC(=O)CCC(=O)N(O)CCCCCNC(=O)Cn1ccc(=O)c(O)c1C
- IC50 [3]: > 200 µM
- IC50 [4]: > 300 µM
- logP [5]: -1.16
- logP [6]: -1.29

SMILES: c1ccc2c(c1)oc1ccccc12 [DIBENZOFURAN]
- logP [6]: 4.04

SMILES: Cc1c(O)c(=O)ccn1C [DEFERIPRONE]
- Activity (SK-N-MC [1]): inactive
- IC50 [3]: 166 µM
- logP [6]: -1.02

SMILES: CC(=O)N(O)CCCCCNC(=O)CCC(=O)N(O)CCCCCNC(=O)CCC(=O)N(O)CCCCCNC(=O)CC12CC3CC(CC(C3)C1)C2
- inhibition [2]: Active
- IC50 [3]: 167 µM
- IC50 [4]: 226 µM
- fold change (FC) (SK-N-MC [9]): 2.8
- logP [5]: 1.47
- logP [6]: 2.21

SMILES: CC(=O)N(O)CCCCCNC(=O)CCC(=O)N(O)CCCCCNC(=O)CCC(=O)N(O)CCCCCNC(=O)C12CC3CC(C)(CC(C)(C3)C1)C2
- inhibition [2]: Active
- IC50 [3]: 92.4 µM
- IC50 [4]: 163 µM
- fold change (FC) (SK-N-MC [9]): 3
- residual activity [7]: 18%
- logP [5]: 1.95
- logP [6]: 2.92
